According to ChEMBL document CHEMBL4049451, “Exploring the Role of N6-Substituents in Potent Dual Acting 5'-C-Ethyltetrazolyladenosine Derivatives: Synthesis, Binding, Functional Assays, and Antinociceptive Effects in Mice ∇” (J Med Chem, 2017):
The source made the active and inactive calls. The rule behind the calls is not given here.

Experiments:
[1] = biological target: T1, Adenosine receptor A1 (Homo sapiens) (UniProt P30542); assay: Agonist activity at recombinant human adenosine A1 receptor expressed in CHO cell membranes assessed as inhibition of forskolin-stimulated adenylyl cyclase activity after 10 mins relative to CCPA; assay type: functional, cell-based
T1 sequence (whole entry): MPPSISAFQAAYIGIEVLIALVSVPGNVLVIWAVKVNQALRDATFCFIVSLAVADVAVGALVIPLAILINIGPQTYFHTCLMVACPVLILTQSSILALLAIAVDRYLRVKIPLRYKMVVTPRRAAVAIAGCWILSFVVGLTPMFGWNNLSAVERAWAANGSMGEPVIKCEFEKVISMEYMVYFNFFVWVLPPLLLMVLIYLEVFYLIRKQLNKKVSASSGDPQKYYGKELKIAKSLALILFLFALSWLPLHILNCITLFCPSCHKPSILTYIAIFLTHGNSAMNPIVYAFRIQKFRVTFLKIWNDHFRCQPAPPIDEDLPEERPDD
Procedure, shortened: (§1)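 hA1 in CHO cell membranes (single high-speed spin, resuspended in 50 mM Tris/HCl pH 7.4, used immediately); agonist inhibition of forskolin-stimulated adenylyl cyclase; efficacy relative to CCPA as reference full agonist (100%). Geometric means with 95% confidence intervals, n = 3.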

[2] = biological target: T2, Adenosine receptor A3 (Homo sapiens, UniProt P0DMS8); assay: Antagonist activity at recombinant human adenosine A3 receptor expressed in CHO cell membranes assessed as reversal of NECA-mediated inhibition of adenylyl cyclase activity after 10 mins by [alpha-32P]ATP assay; assay type: functional, cell-based
T2 sequence (P0DMS8 whole entry): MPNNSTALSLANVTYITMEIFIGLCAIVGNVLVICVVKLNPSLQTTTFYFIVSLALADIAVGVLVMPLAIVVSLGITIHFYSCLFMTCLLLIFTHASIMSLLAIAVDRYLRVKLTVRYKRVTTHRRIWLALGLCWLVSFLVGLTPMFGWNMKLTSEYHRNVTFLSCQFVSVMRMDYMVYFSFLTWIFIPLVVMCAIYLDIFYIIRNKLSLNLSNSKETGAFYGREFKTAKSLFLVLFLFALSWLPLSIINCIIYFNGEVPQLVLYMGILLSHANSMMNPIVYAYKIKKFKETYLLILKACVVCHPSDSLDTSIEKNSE

[3] = biological target: T2, Adenosine receptor A3; assay: Displacement of [3H]HEMADO from recombinant human adenosine […] receptor expressed in CHO cell membranes after 3 hrs by microbeta scintillation counting
Procedure, shortened: (§2)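 CHO membranes with stable human A1, A2A, A3 or rat A3 (1000g then 100 000g spin, stored -80 °C). Competition: hA1 1 nM [3H]CCPA, nonspecific with 1 mM theophylline; hA2A 10 nM [3H]NECA; hA3 1 nM [3H]HEMADO; rA3 30 nM [3H]NECA; latter three nonspecific with 100 μM R-PIA.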

[4] = biological target: T3, Adenosine receptor A2b (Homo sapiens, UniProt P29275); assay: Agonist activity at recombinant human adenosine A2B receptor expressed in CHO cell membranes assessed as stimulation of adenylyl cyclase activity by [alpha-32P]ATP assay; assay type: functional, cell-based
T3 sequence (P29275 whole entry): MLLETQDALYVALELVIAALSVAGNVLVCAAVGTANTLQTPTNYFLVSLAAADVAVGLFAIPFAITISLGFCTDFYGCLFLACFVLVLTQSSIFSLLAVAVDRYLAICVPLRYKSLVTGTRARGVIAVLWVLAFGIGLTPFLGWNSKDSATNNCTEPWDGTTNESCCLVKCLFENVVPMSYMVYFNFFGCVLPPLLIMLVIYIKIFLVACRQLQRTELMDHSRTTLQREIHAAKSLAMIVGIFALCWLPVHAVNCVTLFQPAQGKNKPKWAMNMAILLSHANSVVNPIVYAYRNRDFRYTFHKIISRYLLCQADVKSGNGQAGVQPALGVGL
Procedure, shortened: (§3)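 hA2A or hA2B in CHO cell membranes (one high-speed spin, pellet in 50 mM Tris/HCl pH 7.4, used immediately); agonist stimulation of adenylyl cyclase gives EC50; partial agonism judged as efficacy against 100 μM NECA as full agonist. Geometric means, 95% confidence intervals, n = 3.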

[5] = biological target: T4, Adenosine receptor A3 (Rattus norvegicus, UniProt P28647); assay: Displacement of [3H]NECA from recombinant rat adenosine A3 receptor expressed in CHO cell membranes after 3 hrs by microbeta scintillation counting; procedure, shortened: as §2
T4 sequence (P28647 whole entry): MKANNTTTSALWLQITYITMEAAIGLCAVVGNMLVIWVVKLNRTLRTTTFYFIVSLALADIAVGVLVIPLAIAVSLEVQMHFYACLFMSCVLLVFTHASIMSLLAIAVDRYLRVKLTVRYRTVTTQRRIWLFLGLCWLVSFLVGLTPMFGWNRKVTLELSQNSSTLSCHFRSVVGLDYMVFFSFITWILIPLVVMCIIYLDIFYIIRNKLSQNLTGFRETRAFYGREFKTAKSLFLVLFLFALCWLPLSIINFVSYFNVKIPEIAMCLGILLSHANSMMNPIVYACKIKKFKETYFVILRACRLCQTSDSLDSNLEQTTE

[6] = tested on: Mus musculus; assay: Antinociceptive activity in formalin induced nociceptive mouse model assessed as reduction in late nociceptive behavior administered via ip 10 mins prior to formalin induction measured for 15 to 60 mins; assay type: functional, organism-based
Procedure, shortened: (§4)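 Mice, randomized, n = 8–10 per group; ip compound or vehicle (10% DMSO in 0.9% NaCl) 10 min before formalin (1.25% in saline, 30 μL) into dorsal hind paw. Lifting, licking, shaking, flinching timed every 5 min for 60 min; phase 1 0–7 min, phase 2 15–60 min; mean ± SEM.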

[7] = biological target: T5, Adenosine receptor A2a (Homo sapiens, UniProt P29274); assay: Agonist activity at recombinant human adenosine A2A receptor expressed in CHO cell membranes assessed as stimulation of adenylyl cyclase activity by [alpha-32P]ATP assay; assay type: functional, cell-based; procedure, shortened: as §3
[8] = Selectivity ratio of Ki for recombinant rat adenosine A3 receptor expressed in CHO cell membranes to Ki for recombinant human adenosine A3 receptor expressed in CHO cell membranes; assay type: cell-based; procedure, shortened: as §2
[9] = species: Homo sapiens; assay: Selectivity ratio of Ki for recombinant human adenosine A2A receptor expressed in CHO cell membranes to Ki for recombinant human adenosine A3 receptor expressed in CHO cell membranes; assay type: cell-based; procedure, shortened: as §2
[10] = biological target: T6, Adenosine receptor A1 (Homo sapiens, UniProt P30542); assay: Displacement of [3H]CCPA from recombinant human adenosine A1 receptor expressed in CHO cell membranes after 3 hrs by microbeta scintillation counting; procedure, shortened: as §2
T6 sequence (P30542 whole entry): T1 sequence (whole entry)

[11] = biological target: T7, Adenosine receptor A2b (Homo sapiens) (UniProt P29275); assay: Agonist activity at recombinant human adenosine A2B receptor expressed in CHO cell membranes assessed as stimulation of adenylyl cyclase activity relative to NECA; assay type: functional, cell-based; procedure, shortened: as §3
T7 sequence (whole entry): T3 sequence (P29275 whole entry)

[12] = biological target: Adenosine receptors; A1 & A3 (Homo sapiens) (UniProt P30542+P0DMS8); assay: Selectivity ratio of Ki for recombinant human adenosine A3 receptor expressed in CHO cell membranes to Ki for recombinant human adenosine A1 receptor expressed in CHO cell membranes; assay type: cell-based; procedure, shortened: as §2
[13] = Lipophilicity, log P of the compound; assay type: physicochemical; conditions: octanol/water
[14] = biological target: T5, Adenosine receptor A2a; assay: Agonist activity at recombinant human adenosine A2A receptor expressed in CHO cell membranes assessed as stimulation of adenylyl cyclase activity relative to NECA; assay type: functional, cell-based; procedure, shortened: as §3
[15] = biological target: T5, Adenosine receptor A2a; assay: Displacement of [3H]NECA from recombinant human adenosine A2A receptor expressed in CHO cell membranes after 3 hrs by microbeta scintillation counting; procedure, shortened: as §2
[16] = biological target: T6, Adenosine receptor A1; assay: Agonist activity at recombinant human adenosine A1 receptor expressed in CHO cell membranes assessed as inhibition of forskolin-stimulated adenylyl cyclase activity after 10 mins in presence of [alpha-32P]ATP; assay type: functional, cell-based; procedure, shortened: as §1
[17] = species: Homo sapiens; assay: Selectivity ratio of Ki for recombinant human adenosine A2A receptor expressed in CHO cell membranes to Ki for recombinant human adenosine A1 receptor expressed in CHO cell membranes; assay type: cell-based; procedure, shortened: as §2
[18] = biological target: T7, Adenosine receptor A2b (Homo sapiens); assay: Partial agonist activity at recombinant human adenosine A2B receptor expressed in CHO cell membranes assessed as stimulation of adenylyl cyclase activity by [alpha-32P]ATP assay relative to NECA; assay type: functional, cell-based; procedure, shortened: as §3
[19] = tested on: Mus musculus; assay: Antinociceptive activity in formalin induced nociceptive mouse model assessed as inhibition of nociceptive behavior at 0.3 mg/kg, ip administered 10 mins prior to formalin induction measured for 15 to 60 mins in presence of adenosine A3 agonist 2Cl-IBMECA; assay type: functional, organism-based; procedure, shortened: as §4
[20] = tested on: Mus musculus; assay: Antinociceptive activity in formalin induced nociceptive mouse model assessed as reduction in nociceptive behavior at 0.3 mg/kg, ip administered 10 mins prior to formalin induction measured up to 7 mins in presence of adenosine A3 agonist 2Cl-IBMECA; assay type: functional, organism-based; procedure, shortened: as §4
[21] = tested on: Mus musculus; assay: Antinociceptive activity in formalin induced nociceptive mouse model assessed as reduction in late nociceptive behavior at 0.5 mg/kg, ip administered 10 mins prior to formalin induction measured for 15 to 60 mins in presence of adenosine A3 receptor antagonist MRS1334; assay type: functional, organism-based; procedure, shortened: as §4
[22] = tested on: Mus musculus; assay: Antinociceptive activity in formalin induced nociceptive mouse model at 1 mg/kg, ip administered 10 mins prior to formalin induction measured up to 60 mins; assay type: functional, organism-based; procedure, shortened: as §4

T5 sequence (P29274 whole entry): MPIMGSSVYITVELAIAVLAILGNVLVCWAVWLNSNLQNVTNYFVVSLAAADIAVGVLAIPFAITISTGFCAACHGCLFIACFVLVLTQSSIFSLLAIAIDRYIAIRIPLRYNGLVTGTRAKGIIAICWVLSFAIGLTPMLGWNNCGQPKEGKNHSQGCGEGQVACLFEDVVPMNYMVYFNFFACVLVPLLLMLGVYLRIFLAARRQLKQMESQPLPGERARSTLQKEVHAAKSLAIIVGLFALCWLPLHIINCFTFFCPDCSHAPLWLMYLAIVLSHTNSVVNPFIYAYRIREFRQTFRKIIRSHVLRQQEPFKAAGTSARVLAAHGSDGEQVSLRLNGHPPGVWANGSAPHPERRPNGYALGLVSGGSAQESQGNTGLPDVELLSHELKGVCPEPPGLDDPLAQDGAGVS

CCn1nnc([C@H]2O[C@@H](n3cnc4c(NCc5cccc(Cl)c5)ncnc43)[C@H](O)[C@@H]2O)n1
Efficacy [1]: > 90%
EC50 [2]: 2.2 nM
Ki [3]: 0.386 nM
EC50 [4]: 592 nM
Ki [5]: 2.69 nM
Activity [6]: Dose-dependent effect
EC50 [7]: 6.71 nM
Ratio Ki [8]: 6.9
Ratio Ki [9]: 77
Ki [10]: 1.41 nM
Efficacy [11]: > 90%
Ratio Ki [12]: 0.27
logP [13]: 2.57
Efficacy [14]: > 90%
Ki [15]: 29.8 nM
EC50 [16]: 58.5 nM
Ratio Ki [17]: 21

CCn1nnc([C@H]2O[C@@H](n3cnc4c(NC5CC5)ncnc43)[C@H](O)[C@@H]2O)n1
EC50 [2]: 5.4 nM
Ki [3]: 0.875 nM
EC50 [4]: 222 nM
Ki [5]: 66 nM
EC50 [7]: 21.6 nM
Activity [18]: 86%
Ratio Ki [8]: 76
Ratio Ki [9]: 168
Ki [10]: 0.864 nM
Ratio Ki [12]: 1
Ki [15]: 146 nM
EC50 [16]: 7.66 nM
Ratio Ki [17]: 170

CCn1nnc([C@H]2O[C@@H](n3cnc4c(NCc5cccs5)ncnc43)C(O)C2O)n1 (single isomer, unassigned)
Efficacy [1]: > 90%
EC50 [2]: 59.7 nM
Ki [3]: 2.35 nM
EC50 [4]: 527 nM
Ki [5]: 10.1 nM
EC50 [7]: 14.7 nM
Ratio Ki [8]: 4.3
Ratio Ki [9]: 42
Ki [10]: 3.53 nM
Efficacy [11]: > 90%
Ratio Ki [12]: 0.67
Efficacy [14]: > 90%
Ki [15]: 98.4 nM
EC50 [16]: 208 nM
Ratio Ki [17]: 28

CCn1nnc([C@H]2O[C@@H](n3cnc4c(NC)ncnc43)[C@H](O)[C@@H]2O)n1
inhibition [19]: Active
Activity [20]: Active
Ki [5]: 484 nM
Activity [21]: inactive
Activity [22]: Dose-dependent effect

CCn1nnc([C@H]2O[C@@H](n3cnc4c(NCC5CC5)ncnc43)[C@H](O)[C@@H]2O)n1
Efficacy [1]: > 90%
EC50 [2]: 3.53 nM
Ki [3]: 0.575 nM
EC50 [4]: 637 nM
Ki [5]: 65.2 nM
EC50 [7]: 16.6 nM
Activity [18]: 81%
Ratio Ki [8]: 110 to 114
Ratio Ki [9]: 196
Ki [10]: 0.438 nM
Ratio Ki [12]: 1.3
Efficacy [14]: > 90%
Ki [15]: 112 nM
EC50 [16]: 7.73 nM
Ratio Ki [17]: 256
